By EC50 is commonly meant the concentration giving half of the maximal effect. The Emax is the size of the effect at its maximum, as opposed to the concentration needed. In general, microsomal CLint refers to a measure of how fast metabolising enzymes remove a compound, apart from limits set by blood flow. A lower microsomal CLint goes with slow turnover. As usually defined, the clearance is the rate of elimination divided by the concentration. Usually half-life stands for the time needed for the level to fall by half in the phase considered. In general, AUC(0-inf) refers to the area under the concentration-time curve extrapolated to infinity. A higher AUC(0-inf) goes with more exposure. Usually Cmax stands for the highest concentration seen after dosing. What is called bioavailability is the share of a dose that reaches the circulation, judged against a reference dose that is usually intravenous. A lower bioavailability goes with little systemic uptake.

Each structure is given as a SMILES string. Bounds are passed on as bounds.

This is an account of results in ChEMBL document CHEMBL1139336, “Discovery of alpha-amidosulfones as potent and selective agonists of CB2: synthesis, SAR, and pharmacokinetic properties” (Bioorg Med Chem Lett, 2009).

For data set [1], the target named is T1, Cannabinoid receptor 2 (Homo sapiens, UniProt P34972). In words: Agonist activity at human CB2 receptor expressed in SF9 cells assessed as inhibition of CP-55940-stimulated GTP binding. Summed up: (§1)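 Sf9 membranes co-expressing hCB1 or hCB2 with Gαi3 (Bmax 1.7 pmol/ml). Europium-GTP (10 nM) binding in 50 mM Hepes, 0.1% BSA, 10 mM MgCl2, 150 mM NaCl, GDP, 0.0005% saponin, 1% DMSO. Compound tested from 0.01 nM upward. Incubated 45 min at room temperature, then filtered and washed; fluorescence read at 615 nm. 3 micromolar CP55940 defines 100% efficacy.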
T1 sequence (P34972 whole entry): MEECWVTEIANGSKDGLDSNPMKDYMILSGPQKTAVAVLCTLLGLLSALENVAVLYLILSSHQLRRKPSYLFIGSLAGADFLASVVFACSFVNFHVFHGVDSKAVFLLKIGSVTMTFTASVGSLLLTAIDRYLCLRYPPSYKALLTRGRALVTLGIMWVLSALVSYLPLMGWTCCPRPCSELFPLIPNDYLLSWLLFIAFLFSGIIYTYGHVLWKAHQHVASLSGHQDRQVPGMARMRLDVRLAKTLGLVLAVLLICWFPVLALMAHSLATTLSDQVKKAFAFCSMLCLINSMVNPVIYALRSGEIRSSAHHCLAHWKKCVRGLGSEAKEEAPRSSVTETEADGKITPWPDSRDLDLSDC

For data set [2], the target named is T1, Cannabinoid receptor 2. Nature of the data set: Agonist activity at human CB2 receptor expressed in SF9 cells assessed as inhibition of CP-55940-stimulated GTP binding relative to control. The essentials:
(§2)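 Sf9 insect-cell membranes co-expressing hCB1 or hCB2 with Gαi3 (Bmax 1.7 pmol/ml). Compound added in 50 mM Hepes/0.1% BSA to buffer with 10 mM MgCl2, 150 mM NaCl, GDP, 10 nM GTP-Europium and 0.0005% saponin. Final DMSO was 1%. Incubated 45 min at room temperature, then filtered, washed and read by fluorescence at 615 nm. 3 µM CP55940 set 100% efficacy. Logistic fit, n = 2–20.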

Data set [3] addresses T2, Cannabinoid receptor 1 (Homo sapiens, UniProt P21554). Nature of the data set: Agonist activity at human CB1 receptor expressed in SF9 cells assessed as inhibition of CP-55940-stimulated GTP binding. Summed up: as §1
Data set [4] has as its target T2, Cannabinoid receptor 1. Nature of the data set: Agonist activity at human CB1 receptor expressed in SF9 cells assessed as inhibition of CP-55940-stimulated GTP binding relative to control. Summed up: as §2
In data set [5] the target is T2, Cannabinoid receptor 1. Nature of the data set: Agonist activity at human CB1 receptor. The class given is functional.
For data set [6], the target named is T2, Cannabinoid receptor 1. In words: Agonist activity at human CB1 receptor relative to control. The class given is functional.
Data set [7] deals with T1, Cannabinoid receptor 2. In words: Agonist activity at human CB2 receptor expressed in CHO cells assessed as suppression of forskolin-stimulated cAMP accumulation. The format is functional, cell-based. The essentials: (§3)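 Forskolin-induced cAMP measured in CHO cells expressing human CB1 or CB2. EC50 from a logistic fit of the concentration–response curve. Emax taken as the maximum of the dose–response. Means of n = 2–20 independent measurements.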
(In general: Cyclic AMP is a second messenger, typically raised through Gs and lowered through Gi signalling.)

Data set [8] deals with T1, Cannabinoid receptor 2. In words: Agonist activity at human CB2 receptor expressed in CHO cells assessed as suppression of forskolin-stimulated cAMP accumulation relative to control. The format is functional, cell-based. The essentials:
(§4)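 CHO cells expressing human CB1 or CB2. Read-out was suppression of forskolin-induced cAMP production in whole cells. Emax was taken as the maximum of the dose–response curve. Values are means of n = 2–20 independent measurements, derived by logistic fit.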

For data set [9], the target named is T2, Cannabinoid receptor 1. Nature of the data set: Agonist activity at human CB1 receptor expressed in CHO cells assessed as suppression of forskolin-stimulated cAMP accumulation. The format is functional, cell-based. Summed up: as §3
Data set [10] addresses T2, Cannabinoid receptor 1. In words: Agonist activity at human CB1 expressed in CHO cells receptor assessed as suppression of forskolin-stimulated cAMP accumulation relative to control. The class given is functional, cell-based. The essentials: as §4
A short description of data set [11]: Intrinsic clearance in human liver microsomes. The format is ADME, Microsome. (In general: Liver microsomes are a subcellular fraction often used to study metabolism.)
Data set [12] can be described thus: Intrinsic clearance in rat liver microsomes. The class given is ADME, Microsome.
A short description of data set [13]: Protein binding in human plasma. The class given is ADME, cell-free. The settings on record: read-out: PPB (converted).
Data set [14] is described as follows: Protein binding in rat plasma. The format is ADME, cell-free. The conditions noted are these: read-out: PPB (converted).
Data set [15] can be described thus: Clearance in Sprague-Dawley rat at 0.5 mg/kg, iv. The format is ADME, organism-based. The arrangement: dose 0.5 mg/kg, route intravenous. The conditions noted are these: in vivo. The essentials:
(§5)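 Single intravenous dose of 0.5 mg/kg given as a solution in DMSO to Sprague–Dawley rats; n = 2 animals.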

Data set [16] is described as follows: Half life in Sprague-Dawley rat at 0.5 mg/kg, iv. Also on record: dose 0.5 mg/kg, route intravenous. The class given is ADME, organism-based. The settings on record: in vivo. The essentials:
as §5

A short description of data set [17]: Volume of distribution at steady state in Sprague-Dawley rat at 0.5 mg/kg, iv. The settings on record: in vivo, read-out: Vdss. Also on record: dose 0.5 mg/kg, route intravenous. The class given is ADME, organism-based. Summed up:
as §5

A short description of data set [18]: AUC (0 to infinity) in Sprague-Dawley rat at 10 mg/kg, po. The format is ADME, organism-based. The arrangement: time infinity, dose 10 mg/kg, route oral. The settings on record: plasma. Summed up:
(§6)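 Oral dose of 10 mg/kg in a 2% HPMC, 1% Tween 80 vehicle given to Sprague–Dawley rats; n = 3 animals.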

Data set [19] can be described thus: Cmax in Sprague-Dawley rat at 10 mg/kg, po. The class given is ADME, organism-based. Also on record: dose 10 mg/kg, route oral. The settings on record: in vivo. The essentials:
as §6

For another data set, the system named is Rattus norvegicus. Nature of the data set: Tmax in Sprague-Dawley rat at 10 mg/kg, po. The arrangement: dose 10 mg/kg, route oral. The format is ADME, organism-based. The conditions noted are these: in vivo. The essentials: as §6
Data set [20] in a line: Oral bioavailability in Sprague-Dawley rat at 10 mg/kg. The class given is ADME, organism-based. The conditions noted are these: in vivo. The essentials:
as §6

T2 sequence (P21554 whole entry): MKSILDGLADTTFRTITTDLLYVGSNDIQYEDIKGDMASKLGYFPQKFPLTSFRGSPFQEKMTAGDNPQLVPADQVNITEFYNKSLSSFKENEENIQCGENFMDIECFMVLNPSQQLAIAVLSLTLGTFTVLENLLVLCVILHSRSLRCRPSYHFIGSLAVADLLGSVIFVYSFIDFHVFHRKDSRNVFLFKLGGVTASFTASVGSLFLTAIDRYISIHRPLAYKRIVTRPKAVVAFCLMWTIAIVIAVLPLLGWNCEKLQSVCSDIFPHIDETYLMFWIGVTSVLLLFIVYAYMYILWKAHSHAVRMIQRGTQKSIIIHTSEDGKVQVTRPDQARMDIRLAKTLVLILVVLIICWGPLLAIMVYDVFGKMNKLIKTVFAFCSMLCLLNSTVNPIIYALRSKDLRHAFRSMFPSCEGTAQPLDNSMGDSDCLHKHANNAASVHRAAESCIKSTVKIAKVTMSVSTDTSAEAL

For the molecule `CC(C)(C(=O)Nc1ccc(Cl)cc1OC(F)(F)F)S(=O)(=O)c1ccc(Cl)cc1`, the EC50 at Cannabinoid receptor 2 [1] is 1620 nM; on Cannabinoid receptor 1 [3] it was > 10000 nM. Moreover, the Emax was 44% on Cannabinoid receptor 2 [2] and 2% on Cannabinoid receptor 1 [4].

Consider `COc1ccc(S(=O)(=O)C(C)(C)C(=O)Nc2cnc3ccccc3c2)c(Cl)c1`, for which the EC50 is 148 nM at Cannabinoid receptor 2 [1] and > 10000 nM on Cannabinoid receptor 1 [3]. Also, the results for the Emax on Cannabinoid receptor 2 [2] and on Cannabinoid receptor 1 [4] were 91% and 12%, respectively.

As to `CCn1c2ccccc2c2cc(NC(=O)CCc3nc(-c4ccccc4F)no3)ccc21`, the EC50 on Cannabinoid receptor 1 [5] was > 2000 nM. The Emax at Cannabinoid receptor 1 [6] is 2%.

Take `CC(C)(C(=O)NCc1ccc(F)c(Cl)c1)S(=O)(=O)c1ccc(Cl)cc1`: the EC50 at Cannabinoid receptor 2 [1] is 1300 nM; on Cannabinoid receptor 1 [3], > 10000 nM. For the same molecule, the Emax at Cannabinoid receptor 2 [2] was 76%; at Cannabinoid receptor 1 [4], 2%.

With `CC(C)(C(=O)Nc1cnc2ccccc2c1)S(=O)(=O)c1ccc(F)cc1`, the EC50 on Cannabinoid receptor 2 [1] was 109 nM; on Cannabinoid receptor 1 [3] it was 2780 nM; at Cannabinoid receptor 2 [7], 33 nM; at Cannabinoid receptor 1 [9], > 2000 nM. For the same molecule, the Emax was found to be 102% at Cannabinoid receptor 2 [2], 22% at Cannabinoid receptor 1 [4], 97% at Cannabinoid receptor 2 [8] and 19% at Cannabinoid receptor 1 [10].

Regarding `Cc1cnc(NC(=O)C(C)(C)S(=O)(=O)c2ccc(Cl)cc2)s1`, the EC50 at Cannabinoid receptor 2 [1] and on Cannabinoid receptor 1 [3] was > 10000 nM each time. The Emax at Cannabinoid receptor 2 [2] came out at 4%; at Cannabinoid receptor 1 [4], 7%.

For `CC(C)(C(=O)Nc1cnc2ccccc2c1)S(=O)(=O)c1ccc(C(F)(F)F)cc1Cl`, the EC50 was 19 nM at Cannabinoid receptor 2 [1], 1570 nM on Cannabinoid receptor 1 [3], 73 nM on Cannabinoid receptor 2 [7] and > 2000 nM on Cannabinoid receptor 1 [9]. The Emax at Cannabinoid receptor 2 [2] is 94%; on Cannabinoid receptor 1 [4] it was 71%; at Cannabinoid receptor 2 [8], 94%; at Cannabinoid receptor 1 [10], 41%.

For the molecule `CC(C)(C)c1cc(NC(=O)C(C)(C)S(=O)(=O)c2ccc(Cl)cc2)no1`, the EC50 is 29 nM at Cannabinoid receptor 2 [1], 1920 nM at Cannabinoid receptor 1 [3], 11 nM on Cannabinoid receptor 2 [7] and > 2000 nM at Cannabinoid receptor 1 [9]. Moreover, the Emax at Cannabinoid receptor 2 [2] was determined as 99%; at Cannabinoid receptor 1 [4], 57%; on Cannabinoid receptor 2 [8], 85%; at Cannabinoid receptor 1 [10], 23%.

With `CC(C)(C(=O)Nc1ccc(C(F)(F)F)cc1)S(=O)(=O)c1ccc(Cl)cc1`, the EC50 on Cannabinoid receptor 2 [1] is 115 nM; at Cannabinoid receptor 1 [3] it was > 10000 nM; on Cannabinoid receptor 2 [7], 57 nM; on Cannabinoid receptor 1 [9] it was > 1000 nM. For the same molecule, the Emax was determined as 77% on Cannabinoid receptor 2 [2], 14% at Cannabinoid receptor 1 [4], 93% at Cannabinoid receptor 2 [8] and 19% at Cannabinoid receptor 1 [10].

With `CC(C)(C(=O)Nc1ccc(Cl)c(-c2ccco2)c1)S(=O)(=O)c1ccc(Cl)cc1`, the EC50 on Cannabinoid receptor 2 [1] was 4 nM; at Cannabinoid receptor 1 [3], 96 nM; on Cannabinoid receptor 2 [7], 5 nM; at Cannabinoid receptor 1 [9], 230 nM. Further, the Emax came to 101% on Cannabinoid receptor 2 [2], 82% at Cannabinoid receptor 1 [4], 101% on Cannabinoid receptor 2 [8] and 98% on Cannabinoid receptor 1 [10].

Regarding `CC(C)(C(=O)NCc1ccccc1)S(=O)(=O)c1ccc(Cl)cc1`, the EC50 on Cannabinoid receptor 2 [1] and at Cannabinoid receptor 1 [3] was > 10000 nM in each case. Besides, the Emax was determined as 0% at Cannabinoid receptor 2 [2] and 7% at Cannabinoid receptor 1 [4].

With `CC(C)(C(=O)Nc1ccc(Cl)c(C(F)(F)F)c1)S(=O)(=O)c1ccc(Cl)cc1`, the EC50 is 20 nM on Cannabinoid receptor 2 [1], 700000 nM on Cannabinoid receptor 1 [3], 5 nM on Cannabinoid receptor 2 [7] and > 2000 nM on Cannabinoid receptor 1 [9]. Further, the Emax turned out to be 102% at Cannabinoid receptor 2 [2], 22% on Cannabinoid receptor 1 [4], 96% on Cannabinoid receptor 2 [8] and 39% on Cannabinoid receptor 1 [10]. For the same molecule, the microsomal CLint in [11] and in data set [12] was 14 µL/min/mg throughout. Further, the fraction unbound in data set [13] is 0.002; in [14], 0.003. For the same molecule, in data set [15], the clearance is 9 mL/min/kg. The molecule also showed a half-life in data set [16] of 14 h. The Vd in [17] came out at 9.3 L/kg. The molecule also registered an AUC(0-inf) in data set [18] of 9680 ng·h/mL. Also, the Cmax in data set [19] stood at 560 ng/mL. Besides, the Tmax in the data set on Rattus norvegicus was 1.7%. This molecule also returned a bioavailability in [20] of 52%.
